Bioassay records (PubChem BioAssay)
Rows were chosen to be rich in hits. Some 1.4% of all compounds tested hit in one or more screens of this group.
ARNT-TACC3 inh – ARNT/TACC3 interaction disruption | AID 623870 | Q9Y6A5 | AlphaScreen His-ARNT PAS-B/GST-TACC3 binding, luminescence; TACC3 fragment carries E629A point mutation | inhibition, % at 9.99 µM | 390,000 tested, 0.66% active;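 active means mean inhibition of replicates at least 50% and at least half of replicates each reaching 50%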;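 further: 0% = complete ARNT plus TACC3 wells and 100% = ARNT alone without TACC3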
Dyrk1A ADPGlo – Dyrk1A (rat) kinase inhibition. Q63470. ADP-Glo luminescence, NFATc1 peptide. inhibition, % at 12.5 µM. 310,000 tested, 0.43% active; in the data active means inhibition above about 50%;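 further: plate controls were vehicle with enzyme for no effect and no enzyme for full effect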
CAL PDZ FP-1 – CAL PDZ (human) peptide binding inhibition; Q9HD26; 300,000 tested, 0.92% active; purified CAL PDZ, TMR-peptide fluorescence polarization, 1 h; inhibition, % at 24.9 µM;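 active means mean inhibition of at least 30% with at least half of replicates also reaching 30%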;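 further: 0% = DMSO neutral control and 100% = excess unlabeled competitor peptide PRC23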
CAL PDZ FP-2 – inhibitors of human CAL PDZ peptide binding; purified CAL PDZ, TMR-peptide fluorescence polarization, 1 h; 330,000 tested, 0.02% active; AID 504414; inhibition, % at 20 µM; Q9HD26;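 active means highest replicate inhibition of at least 40%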;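 further: plate controls were DMSO neutral control wells for no effect and unlabeled competitor peptide control wells for full effect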
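material = purified tagged CAL PDZ domain construct (CerCALP) | compound dosing = 20 µM, one dose | times = 1 h at RT | measured by = fluorescence polarization from S- and P-plane intensities, G-factor corrected | read-out = inhibition from polarization loss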
Starred values were filed as active, the others as inactive.

What do the screens show for `CCN(C(=O)c1cccc(NC(=O)c2ccccc2)c1)C1CCCCC1`?
ARNT-TACC3 inh: -1; Dyrk1A ADPGlo: 2; CAL PDZ FP-1: 57*; CAL PDZ FP-2: -1

What do the screens show for `COCc1nnc(NC(=O)c2cccc(NC(=O)C(C)C)c2)s1`?
ARNT-TACC3 inh: -7; CAL PDZ FP-1: -2; CAL PDZ FP-2: 2

How did O=C1CN2NC(=S)N(c3ccccc3)C2=CN1c1ccc(Cl)cc1 do in these assays?
ARNT-TACC3 inh: -4; Dyrk1A ADPGlo: -3; CAL PDZ FP-1: 115*; CAL PDZ FP-2: -1

How did COc1ccc(CN(C)C[C@H]2OCCCC[C@H](C)Oc3ccc(NC(=O)c4ccccc4)cc3C(=O)N([C@@H](C)CO)C[C@H]2C)cc1 do in these assays?
ARNT-TACC3 inh: 7

Results for O=C(c1ccccc1)c1c[nH]c(C(=O)C(Cl)(Cl)Cl)c1 ?
ARNT-TACC3 inh: -7; Dyrk1A ADPGlo: -3; CAL PDZ FP-1: 1; CAL PDZ FP-2: 0

Results for Cc1ccc(-c2cnc(N)n2C)cc1C ?
ARNT-TACC3 inh: 63*; Dyrk1A ADPGlo: -1; CAL PDZ FP-1: -4; CAL PDZ FP-2: -1

Results for Cc1cc(-n2c(=S)sc3c(=O)n(-c4ccc(F)cc4)c(SCC(=O)O)nc32)ccc1Cl ?
ARNT-TACC3 inh: 22*; Dyrk1A ADPGlo: -5; CAL PDZ FP-1: -5; CAL PDZ FP-2: -1

Results for C[C@@H]1CN([C@H](C)CO)C(=O)Cc2cc(NC(=O)C3CC3)ccc2O[C@@H]1CN(C)CC1CCCCC1 ?
ARNT-TACC3 inh: 1

What do the screens show for `Cc1ccccc1OCC(=O)Nc1ccccc1N1CCC(C)CC1`?
ARNT-TACC3 inh: 45*; Dyrk1A ADPGlo: 4; CAL PDZ FP-1: 2; CAL PDZ FP-2: 0

How did C[C@H](O)C#Cc1cnc2c(c1)C(=O)N([C@H](C)CO)C[C@H](C)[C@H](CN(C)C(=O)Nc1ccc(C(F)(F)F)cc1)O2 do in these assays?
ARNT-TACC3 inh: -11

What do the screens show for `Clc1ccc(C(c2ccccc2Cl)C(Cl)Cl)cc1` (configuration not stated)?
ARNT-TACC3 inh: 48*; Dyrk1A ADPGlo: 5; CAL PDZ FP-1: 0; CAL PDZ FP-2: 1

What do the screens show for `COCCN1C=C2C(=O)C(C)(OC(=O)CCc3ccccc3)C(=O)C=C2C=C1c1ccc(C#N)cc1` (configuration not stated)?
ARNT-TACC3 inh: active; Dyrk1A ADPGlo: 6; CAL PDZ FP-1: 1; CAL PDZ FP-2: 1

What do the screens show for `COc1ccc(NC(=O)CSc2nc3sc(C)cc3c(=O)n2C)c(OC)c1`?
ARNT-TACC3 inh: -2; Dyrk1A ADPGlo: -1; CAL PDZ FP-1: 80*; CAL PDZ FP-2: -1

Results for CCCS(=O)(=O)Nc1cccc(-c2nc3cccnc3s2)c1 ?
ARNT-TACC3 inh: 46*; Dyrk1A ADPGlo: 8; CAL PDZ FP-1: -1; CAL PDZ FP-2: -3

What do the screens show for `Nc1nc(NC(=O)C(Cl)(Cl)Cl)nn1-c1ccccc1`?
ARNT-TACC3 inh: 64*; Dyrk1A ADPGlo: -2; CAL PDZ FP-1: 2; CAL PDZ FP-2: -1

Results for Cc1ccn2c(NC3CCCC3)c(-c3ccccn3)nc2c1 ?
ARNT-TACC3 inh: 31; Dyrk1A ADPGlo: 3; CAL PDZ FP-1: -2; CAL PDZ FP-2: 0

How did COc1c(O)c(O)c2oc(-c3ccccc3)cc(=O)c2c1OC do in these assays?
ARNT-TACC3 inh: -4; CAL PDZ FP-1: 4; CAL PDZ FP-2: 1

What do the screens show for `Cn1c2ccccc2c2nnc(SCC(=O)Nc3cccc(C(=O)O)c3)nc21`?
ARNT-TACC3 inh: 47*; Dyrk1A ADPGlo: 2; CAL PDZ FP-1: -2; CAL PDZ FP-2: -4

How did NC(=O)CC(NC(=O)c1ccc(Br)cc1)c1ccc(N2CCN(c3ccccn3)CC2)c([N+](=O)[O-])c1 (configuration not stated) do in these assays?
ARNT-TACC3 inh: -8; Dyrk1A ADPGlo: 3; CAL PDZ FP-1: -1; CAL PDZ FP-2: -1

Results for O=C(NNC(=S)NC(=O)c1cccnc1)c1ccc(F)cc1 ?
ARNT-TACC3 inh: 28; Dyrk1A ADPGlo: -6; CAL PDZ FP-1: -3; CAL PDZ FP-2: 0

How did CCCC#Cc1ccc2c(c1)O[C@@H](CN(C)C(=O)C1CC1)[C@@H](C)CN([C@H](C)CO)S2(=O)=O do in these assays?
ARNT-TACC3 inh: 11

Results for Cc1cc(C)n(-c2ccc([N+](=O)[O-])cc2-c2nn[nH]n2)n1 ?
ARNT-TACC3 inh: -6; Dyrk1A ADPGlo: 2; CAL PDZ FP-1: 2; CAL PDZ FP-2: -4

Results for NS(=O)(=O)c1ccc(NC(=O)COC(=O)CCCN2C(=O)c3cccc4cccc(c34)C2=O)cc1 ?
ARNT-TACC3 inh: -1; Dyrk1A ADPGlo: 4; CAL PDZ FP-1: 60*; CAL PDZ FP-2: -2

How did O=C(CSc1nnc(C2CC2)n1Cc1ccccc1)N1CCN(S(=O)(=O)c2ccccc2)CC1 do in these assays?
ARNT-TACC3 inh: -2; Dyrk1A ADPGlo: 6; CAL PDZ FP-1: 42*; CAL PDZ FP-2: 1

Results for CN(C)S(=O)(=O)c1cccc(NC(=O)COC(=O)c2ccc([N+](=O)[O-])o2)c1 ?
ARNT-TACC3 inh: 64*; Dyrk1A ADPGlo: -1; CAL PDZ FP-1: -4; CAL PDZ FP-2: -1

Results for C[C@@H]1CCCCO[C@@H](CN(C)C(=O)Cc2ccccc2)[C@@H](C)CN([C@H](C)CO)C(=O)c2cc(NC(=O)c3ccncc3)ccc2O1 ?
ARNT-TACC3 inh: -5

How did COc1ccc(C2CC(c3ccccc3OC(C)=O)=NN2C(C)=O)cc1 (configuration not stated) do in these assays?
ARNT-TACC3 inh: -3; Dyrk1A ADPGlo: 8; CAL PDZ FP-1: 91*; CAL PDZ FP-2: -1

Results for CCc1ccc(-c2nc(CS(=O)CC(=O)NCc3ccccc3)c(C)o2)cc1 (configuration not stated) ?
ARNT-TACC3 inh: 0; Dyrk1A ADPGlo: 2; CAL PDZ FP-1: 71*; CAL PDZ FP-2: -1

What do the screens show for `CCOc1ccc(C(=O)/C=C/Nc2ccc(S(=O)(=O)Nc3onc(C)c3C)cc2)cc1`?
ARNT-TACC3 inh: 0; Dyrk1A ADPGlo: -1; CAL PDZ FP-1: 4; CAL PDZ FP-2: 1

What do the screens show for `c1ccc(-c2csc(Nc3nc(N4CCOCC4)nc(N4CCOCC4)n3)n2)cc1`?
ARNT-TACC3 inh: 3; Dyrk1A ADPGlo: 6; CAL PDZ FP-1: 49*; CAL PDZ FP-2: 0

How did CC(C)(C)c1ccc(C(=O)NCc2nnc(SCC(=O)NCc3ccco3)o2)cc1 do in these assays?
ARNT-TACC3 inh: 4; Dyrk1A ADPGlo: 4; CAL PDZ FP-1: -2; CAL PDZ FP-2: 9

How did CO[C@H]1CN(C)C(=O)c2cc(NC(=O)C3CC3)ccc2OC[C@H](C)N(C(=O)Cc2ccccn2)C[C@@H]1C do in these assays?
ARNT-TACC3 inh: 0

What do the screens show for `Cc1ccc(C(=O)Nc2c(N)nc(SCC(=O)NCC3CCCO3)[nH]c2=O)cc1` (configuration not stated)?
ARNT-TACC3 inh: -4; Dyrk1A ADPGlo: 2; CAL PDZ FP-1: -2; CAL PDZ FP-2: -1

Results for COc1cccc(NC(=O)CN2C(=O)NC3(CCc4ccccc43)C2=O)c1 (configuration not stated) ?
ARNT-TACC3 inh: 2; CAL PDZ FP-1: 73*; CAL PDZ FP-2: -2

How did CCCCN(C)CCNC(=O)c1cc2c(-c3ccccc3F)nn(C)c2s1 do in these assays?
ARNT-TACC3 inh: -2; Dyrk1A ADPGlo: 22; CAL PDZ FP-1: 43*; CAL PDZ FP-2: -4

How did CN1C(C)(C)CC(=NOC(=O)c2ccccc2)CC1(C)C do in these assays?
ARNT-TACC3 inh: -5; Dyrk1A ADPGlo: 3; CAL PDZ FP-1: 62*; CAL PDZ FP-2: 0
